Assay outcomes as filed in PubChem BioAssay.
Many of the other results were omitted from the sample, so hits are more common in it than they were.
RORa inhibitor – inhibitors of human nuclear receptor RORA | CHO-K1 Gal4-RORA LBD luciferase reporter, luminescence | inhibition, % at 10 µM | hit rate 0.43% among 65,000 | AID 561;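 active = inhibition above the mean of all tested compounds plus 3 SD, cut at about 52% in these data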;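 also: 0% = RORA-transfected cells with DMSO and 100% = mock-transfected cells lacking RORA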
Target sequence (P35398 whole entry, looked up, the tested form may be a part): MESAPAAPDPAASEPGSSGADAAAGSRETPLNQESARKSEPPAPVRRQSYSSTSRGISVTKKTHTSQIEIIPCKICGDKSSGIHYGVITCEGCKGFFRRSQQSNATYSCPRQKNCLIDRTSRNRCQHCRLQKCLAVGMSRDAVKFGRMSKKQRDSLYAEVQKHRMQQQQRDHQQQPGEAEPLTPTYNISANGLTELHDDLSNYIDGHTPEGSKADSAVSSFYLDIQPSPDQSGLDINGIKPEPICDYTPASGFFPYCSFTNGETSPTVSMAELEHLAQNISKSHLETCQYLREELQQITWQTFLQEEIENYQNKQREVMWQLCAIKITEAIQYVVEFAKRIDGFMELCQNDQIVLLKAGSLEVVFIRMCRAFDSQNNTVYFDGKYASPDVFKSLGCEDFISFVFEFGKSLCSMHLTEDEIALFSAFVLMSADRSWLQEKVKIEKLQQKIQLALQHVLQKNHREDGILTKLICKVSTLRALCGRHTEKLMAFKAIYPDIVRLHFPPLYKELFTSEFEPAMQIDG
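Test system: CHO-K1 cells with Gal4-hRORA LBD fusion and pG5-luc reporter / Compound: single concentration per compound, 10 µM final / Schedule: 20 h compound treatment, 37 °C / Signal: luminescence from basal luciferase reporter expression / Read-out: % inhibition / Control set: mock-transfected cells as 100%, +RORA DMSO cells as 0% / Replicates: tested once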
An asterisk follows results filed as active.

SMILES | RORa inhibitor
CCCCC(=O)Nc1ccc(N2CCN(C(=O)CC)CC2)cc1 | 10
CC(NC(=O)COc1cc(=O)n(C)c2ccccc12)c1ccc2c(c1)OCCO2 (centres undefined) | -24
CCCCCOC(=O)c1[nH]c2c(c1C)C(=O)CC(c1ccco1)C2 (centres undefined) | 54*
Cc1cc(C)n(-c2ncnc3c2oc2ccccc23)n1 | 10
COc1cc(/C=N/O)ccc1OCc1ccc(C(=O)O)cc1 | 89*
O=c1c2ccccc2nc2sc3ccccc3n12 | -60
Cc1cc(C)n2nc(SCc3cc(=O)n4ccccc4n3)nc2n1 | -11
Cc1cc(NC(=O)C2CCN(S(=O)(=O)Cc3ccccc3)CC2)ccc1-n1cnnn1 | 0
c1ccc(-c2cnnc(N3CCCCC3)n2)cc1 | -58
O=C1CCCN1CC(CN1CCOCC1)Sc1nc2ccccc2c(=O)n1-c1ccccc1 (centres undefined) | 17
CCOc1ccc(-c2noc(CCC(=O)O)n2)cc1 | 54*
CCC(=O)Nc1cccc(-c2nnc(SCC(=O)c3ccccc3)n2C)c1 | -61
Cc1csc(SCc2ccccc2C(=O)O)n1 | -13
CCCCn1c(SCc2nnc(-c3ccccc3)o2)nc2c1c(=O)n(C)c(=O)n2C | 6
COc1ccc(-c2nc(CSCC(=O)N3CCc4ccccc43)c(C)o2)cc1OC | 7
COCCNS(=O)(=O)c1cccc2cccnc12 | -8
O=C(NCCC1=CCCCC1)N[C@@H](Cc1ccccc1)C(=O)O | -3
OC1CCCCC1Sc1nc2ccccc2s1 (centres undefined) | -30
COc1ccc(-c2csc(N3CCOCC3)n2)cc1OC | -61
CC1(C)CC(=O)c2cnc(NC(=O)C3CCCC3)nc2C1 | -7
CC1(C)Cc2c(sc3nc4n(c(=N)c23)CCC4)CO1 | 12
Cc1noc(C)c1C(=O)OCC(=O)c1cc(C)n(Cc2ccccc2Cl)c1C | -49
Nc1nc(-c2ccc3c(c2)OCCO3)cs1 | -50
O=P(O)(CCc1ccccn1)CN1CCCCC1 | -4
O=C(Nc1ccccc1)Nc1cccc2cccnc12 | -86
SMILES | RORa inhibitor
COc1ccc(CC(=O)Nc2cccc(-c3nnc(-c4cccc(C)c4)o3)c2)cc1OC | 87*
O=C(CSc1nnc(-c2cccnc2)n1-c1ccccc1)Nc1ccc2c(c1)OCO2 | -10
c1ccc(Nc2nc3ccccc3[nH]2)nc1 | -79
O=C(CN(Cc1ccc2c(c1)OCO2)C(=O)c1cnsn1)NC1CCCC1 | 6
Cc1cc2ccccc2c(=O)n1CC(=O)Nc1ccc2c(c1)OCO2 | 3
Cc1oc2cc(O)cc(O)c2c(=O)c1-c1ccc2c(c1)OCCCO2 | -58
Cc1cccn2c(=O)c3cc(C(=O)N4CCN(c5ccccc5)CC4)n(C)c3nc12 | 9
CCn1c(-c2ccc(N(C)C)cc2)nc2ccccc21 | -88
N#CNC1=NCN(Cc2ccccc2)CN1 | 8
Brc1ccc(-c2cn3cccnc3n2)cc1 | -53
COC(=O)C1=C(CN2CCCc3ccccc32)NC(=O)NC1c1ccc(F)cc1 (centres undefined) | 78*
CCSc1cc(C2C(C#N)=C(N)OC(C)=C2C(=O)OC)c(C)o1 (centres undefined) | 2
CC(C)n1c(=S)[nH]c2c1c(=O)[nH]c(=O)n2C | -1
O=C(Nc1ccc(N2CCOCC2)c(Cl)c1)c1ccc(Br)o1 | -55
Cc1ccc(-c2noc(CCCC(=O)Nc3cccnc3)n2)cc1 | 53*
CCn1c(NCc2ccccn2)nc2c1c(=O)n(C)c(=O)n2C | -2
c1ccc(CN2CCN(c3ncnc4c3[nH]c3ccccc34)CC2)cc1 | 67*
Cc1ccc2[nH]c3c(N4CCCCCC4)ncnc3c2c1 | 78*
CCCCNc1cc(C)nc(NCc2ccccc2)n1 | 57*
Cc1nc(NC(C)c2ccccc2)c2oc3ccccc3c2n1 (centres undefined) | 58*
CC(=O)Nc1ccc(S(=O)(=O)N2CCN(C(=O)N3CCCCCC3)CC2)cc1 | 3
CCOc1nc(-c2ccccc2)ccc1-c1noc(COC)n1 | -3
COc1cc(CSc2nnnn2-c2ccc(C)cc2)cc(OC)c1OC | 72*
CCOC(=O)c1ccc(NC(=O)c2cc(S(=O)(=O)N3CCOCC3)ccc2O)cc1 | -10
Cn1nnc(NC(=O)CSc2ccc(Cl)cc2)n1 | -10
SMILES | RORa inhibitor
CCCCOc1ccc(S(=O)(=O)N2CCCCCC2)cc1 | -12
COc1ccc(S(=O)(=O)N(CC(=O)Nc2cc(C)on2)Cc2ccccc2)cc1 | -6
Cc1ccc(-n2ncc3c2ncn2c(C)nnc32)cc1C | -60
CCOc1ccc(-n2nnc3c(=O)n(CC(=O)c4ccccc4)cnc32)cc1 | 12
Cc1ccc(-n2nnnc2SCC(=O)N2CCN(C(=O)c3ccco3)CC2)c(C)c1 | 1
COC(=O)c1ccc(-c2ccc(CNCC(O)c3ccccc3)o2)cc1 (centres undefined) | -11
COc1ccc(CCNC(=O)CSc2nc(-c3ccco3)cc(C(F)(F)F)n2)cc1OC | -14
CCOc1ccccc1N(CC(=O)Nc1ccc(C)cc1)S(C)(=O)=O | -6
N#Cc1c(NC(=O)CSc2ncnc3sccc23)oc(-c2ccco2)c1-c1ccco1 | 0
